Results published in ChEMBL document CHEMBL1155370, “Discovery and initial SAR of pyrimidin-4-yl-1H-imidazole derivatives with antiproliferative activity against melanoma cell lines” (Bioorg Med Chem Lett, 2010).
Blank lines part the entries; values can stand above or below the compound they belong to. Activity calls are given as the source filed them. The rule behind the calls is not given here.

How the values were obtained:
[1] = (§1) Growth inhibition of human WM3629 cells by MTT assay; type: functional
Method in brief: (§2)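 WM3629 cells kept in Tu2% medium. They were seeded at 5×10^3 cells/well, rested 24 h, then exposed to a 12-point three-fold serial dilution. GI50 was taken from an MTT reduction assay read at 590 nm.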

[2] = (§3) Growth inhibition of human A375P cells by MTT assay; type: functional
Method in brief: (§4)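 A375P cells grown in DMEM with 10% FBS and 1% penicillin/streptomycin at 37 °C in 5% CO2. Cells were detached with trypsin-EDTA, seeded at 5×10^3 cells/well and left 24 h. They were then treated with a 12-point three-fold serial dilution. Viability was read by MTT reduction assay as absorbance at 590 nm.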

[3] = Selectivity ratio of GI50 for human WM3629 cells to GI50 for human A375P cells; type: functional
[4] = target: Epidermal growth factor receptor (Homo sapiens) (UniProt P00533); test: Inhibition of EGFR at 10 uM
Method in brief: (§5)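 Single-dose panel screen across 30 kinases at 10 µM, run in duplicate; % inhibition reported.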

[5] = target: Cyclin-dependent kinase 2/cyclin E1 (Homo sapiens) (UniProt P24864+P24941); test: Inhibition of CDK2/cyclin E at 10 uM; type: protein-complex assay; method in brief: as §5
[6] = target: Ribosomal protein S6 kinase beta-1 (Homo sapiens) (UniProt P23443); test: Inhibition of p70S6K at 10 uM; method in brief: as §5
[7] = target: Serine/threonine-protein kinase Chk1 (Homo sapiens) (UniProt O14757); test: Inhibition of CHK1 at 10 uM; method in brief: as §5
[8] = target: Tyrosine-protein kinase JAK3 (Homo sapiens) (UniProt P52333); test: Inhibition of JAK3 at 10 uM; method in brief: as §5
[9] = target: Myotonin-protein kinase (Homo sapiens) (UniProt Q09013); test: Inhibition of DMPK at 10 uM; method in brief: as §5
[10] = target: Tyrosine-protein kinase SYK (Homo sapiens) (UniProt P43405); test: Inhibition of SYK at 10 uM; method in brief: as §5
[11] = target: Mitogen-activated protein kinase 14 (Homo sapiens) (UniProt Q16539); test: Inhibition of p38alpha at 10 uM; method in brief: as §5
[12] = target: Mitogen-activated protein kinase 8 (Homo sapiens) (UniProt P45983); test: Inhibition of JNK1 at 10 uM; method in brief: as §5
[13] = target: Glycogen synthase kinase-3 beta (Homo sapiens) (UniProt P49841); test: Inhibition of GSK3-beta at 10 uM; method in brief: as §5
[14] = target: Focal adhesion kinase 1 (Homo sapiens) (UniProt Q05397); test: Inhibition of human FAK at 10 uM; method in brief: as §5
[15] = target: Proto-oncogene tyrosine-protein kinase ROS (Homo sapiens) (UniProt P08922); test: Inhibition of ROS at 10 uM; method in brief: as §5
[16] = target: RAF proto-oncogene serine/threonine-protein kinase (Homo sapiens) (UniProt P04049); test: Inhibition of cRAF at 10 uM; method in brief: as §5
[17] = target: RAC-alpha serine/threonine-protein kinase (Homo sapiens) (UniProt P31749); test: Inhibition of AKT1 at 10 uM; method in brief: as §5
[18] = target: Mitogen-activated protein kinase 1 (Homo sapiens) (UniProt P28482); test: Inhibition of ERK2 at 10 uM; method in brief: as §5
[19] = target: Dual specificity mitogen-activated protein kinase kinase 1 (Homo sapiens) (UniProt Q02750); test: Inhibition of MEK1 at 10 uM; method in brief: as §5
[20] = target: BDNF/NT-3 growth factors receptor (Homo sapiens) (UniProt Q16620); test: Inhibition of TrkB at 10 uM; method in brief: as §5
[21] = target: Serine/threonine-protein kinase mTOR (Homo sapiens) (UniProt P42345); test: Inhibition of mTOR at 10 uM; method in brief: as §5
[22] = target: Proto-oncogene tyrosine-protein kinase Src (Homo sapiens) (UniProt P12931); test: Inhibition of c-Src at 10 uM; method in brief: as §5
[23] = target: Cyclin-dependent kinase 1/cyclin B1 (Homo sapiens) (UniProt P06493+P14635); test: Inhibition of CDK1/cyclin B at 10 uM; type: protein-complex assay; method in brief: as §5
[24] = target: Cyclin-dependent kinase 5/CDK5 activator 1 (Homo sapiens) (UniProt Q00535+Q15078); test: Inhibition of CDK5/p25 at 10 uM; type: protein-complex assay; method in brief: as §5
[25] = target: Receptor-type tyrosine-protein kinase FLT3 (Homo sapiens) (UniProt P36888); test: Inhibition of human FLT3 at 10 uM; method in brief: as §5
[26] = target: Macrophage-stimulating protein receptor (Homo sapiens) (UniProt Q04912); test: Inhibition of RON at 10 uM; method in brief: as §5
[27] = target: Serine/threonine-protein kinase PAK 4 (Homo sapiens) (UniProt O96013); test: Inhibition of PAK4 at 10 uM; method in brief: as §5
[28] = target: ALK tyrosine kinase receptor (Homo sapiens) (UniProt Q9UM73); test: Inhibition of ALK at 10 uM; method in brief: as §5
[29] = target: DNA-dependent protein kinase catalytic subunit (Homo sapiens) (UniProt P78527); test: Inhibition of DNA-PK at 10 uM; method in brief: as §5
[30] = target: Protein kinase C alpha type (Homo sapiens) (UniProt P17252); test: Inhibition of PKCalpha at 10 uM; method in brief: as §5
[31] = target: Tyrosine-protein kinase Lyn (Homo sapiens) (UniProt P07948); test: Inhibition of LYN at 10 uM; method in brief: as §5
[32] = target: Insulin-like growth factor 1 receptor (Homo sapiens) (UniProt P08069); test: Inhibition of IGF1R at 10 uM; method in brief: as §5
[33] = Inhibition of PKA at 10 uM
Method in brief: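 Single-concentration screen at 10 µM within a 30-kinase panel, run in duplicate; read-out is percent inhibition of kinase activity.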

[34] = Growth inhibition of human A375P cells at 164 uM by MTT assay relative to total growth; type: functional; details: read-out: GI
WM3629 = test: as §1; type: functional; method in brief: as §2
A375P = test: as §3; type: functional; method in brief: as §4
[35] = Growth inhibition of human A375P cells at 8.05 uM by MTT assay relative to total growth; type: functional; details: read-out: GI

Chain of Mitogen-activated protein kinase 1 (Homo sapiens) (P28482 whole entry): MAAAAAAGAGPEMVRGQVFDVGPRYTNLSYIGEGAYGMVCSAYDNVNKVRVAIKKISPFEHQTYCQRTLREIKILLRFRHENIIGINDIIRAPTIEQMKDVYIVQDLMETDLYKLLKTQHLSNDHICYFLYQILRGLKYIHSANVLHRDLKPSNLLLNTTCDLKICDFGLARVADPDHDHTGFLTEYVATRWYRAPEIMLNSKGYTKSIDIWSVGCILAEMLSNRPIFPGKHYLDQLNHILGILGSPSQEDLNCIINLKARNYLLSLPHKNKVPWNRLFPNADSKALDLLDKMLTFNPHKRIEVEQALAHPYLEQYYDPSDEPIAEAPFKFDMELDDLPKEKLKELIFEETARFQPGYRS
Chain of Proto-oncogene tyrosine-protein kinase ROS (Homo sapiens) (P08922 whole entry): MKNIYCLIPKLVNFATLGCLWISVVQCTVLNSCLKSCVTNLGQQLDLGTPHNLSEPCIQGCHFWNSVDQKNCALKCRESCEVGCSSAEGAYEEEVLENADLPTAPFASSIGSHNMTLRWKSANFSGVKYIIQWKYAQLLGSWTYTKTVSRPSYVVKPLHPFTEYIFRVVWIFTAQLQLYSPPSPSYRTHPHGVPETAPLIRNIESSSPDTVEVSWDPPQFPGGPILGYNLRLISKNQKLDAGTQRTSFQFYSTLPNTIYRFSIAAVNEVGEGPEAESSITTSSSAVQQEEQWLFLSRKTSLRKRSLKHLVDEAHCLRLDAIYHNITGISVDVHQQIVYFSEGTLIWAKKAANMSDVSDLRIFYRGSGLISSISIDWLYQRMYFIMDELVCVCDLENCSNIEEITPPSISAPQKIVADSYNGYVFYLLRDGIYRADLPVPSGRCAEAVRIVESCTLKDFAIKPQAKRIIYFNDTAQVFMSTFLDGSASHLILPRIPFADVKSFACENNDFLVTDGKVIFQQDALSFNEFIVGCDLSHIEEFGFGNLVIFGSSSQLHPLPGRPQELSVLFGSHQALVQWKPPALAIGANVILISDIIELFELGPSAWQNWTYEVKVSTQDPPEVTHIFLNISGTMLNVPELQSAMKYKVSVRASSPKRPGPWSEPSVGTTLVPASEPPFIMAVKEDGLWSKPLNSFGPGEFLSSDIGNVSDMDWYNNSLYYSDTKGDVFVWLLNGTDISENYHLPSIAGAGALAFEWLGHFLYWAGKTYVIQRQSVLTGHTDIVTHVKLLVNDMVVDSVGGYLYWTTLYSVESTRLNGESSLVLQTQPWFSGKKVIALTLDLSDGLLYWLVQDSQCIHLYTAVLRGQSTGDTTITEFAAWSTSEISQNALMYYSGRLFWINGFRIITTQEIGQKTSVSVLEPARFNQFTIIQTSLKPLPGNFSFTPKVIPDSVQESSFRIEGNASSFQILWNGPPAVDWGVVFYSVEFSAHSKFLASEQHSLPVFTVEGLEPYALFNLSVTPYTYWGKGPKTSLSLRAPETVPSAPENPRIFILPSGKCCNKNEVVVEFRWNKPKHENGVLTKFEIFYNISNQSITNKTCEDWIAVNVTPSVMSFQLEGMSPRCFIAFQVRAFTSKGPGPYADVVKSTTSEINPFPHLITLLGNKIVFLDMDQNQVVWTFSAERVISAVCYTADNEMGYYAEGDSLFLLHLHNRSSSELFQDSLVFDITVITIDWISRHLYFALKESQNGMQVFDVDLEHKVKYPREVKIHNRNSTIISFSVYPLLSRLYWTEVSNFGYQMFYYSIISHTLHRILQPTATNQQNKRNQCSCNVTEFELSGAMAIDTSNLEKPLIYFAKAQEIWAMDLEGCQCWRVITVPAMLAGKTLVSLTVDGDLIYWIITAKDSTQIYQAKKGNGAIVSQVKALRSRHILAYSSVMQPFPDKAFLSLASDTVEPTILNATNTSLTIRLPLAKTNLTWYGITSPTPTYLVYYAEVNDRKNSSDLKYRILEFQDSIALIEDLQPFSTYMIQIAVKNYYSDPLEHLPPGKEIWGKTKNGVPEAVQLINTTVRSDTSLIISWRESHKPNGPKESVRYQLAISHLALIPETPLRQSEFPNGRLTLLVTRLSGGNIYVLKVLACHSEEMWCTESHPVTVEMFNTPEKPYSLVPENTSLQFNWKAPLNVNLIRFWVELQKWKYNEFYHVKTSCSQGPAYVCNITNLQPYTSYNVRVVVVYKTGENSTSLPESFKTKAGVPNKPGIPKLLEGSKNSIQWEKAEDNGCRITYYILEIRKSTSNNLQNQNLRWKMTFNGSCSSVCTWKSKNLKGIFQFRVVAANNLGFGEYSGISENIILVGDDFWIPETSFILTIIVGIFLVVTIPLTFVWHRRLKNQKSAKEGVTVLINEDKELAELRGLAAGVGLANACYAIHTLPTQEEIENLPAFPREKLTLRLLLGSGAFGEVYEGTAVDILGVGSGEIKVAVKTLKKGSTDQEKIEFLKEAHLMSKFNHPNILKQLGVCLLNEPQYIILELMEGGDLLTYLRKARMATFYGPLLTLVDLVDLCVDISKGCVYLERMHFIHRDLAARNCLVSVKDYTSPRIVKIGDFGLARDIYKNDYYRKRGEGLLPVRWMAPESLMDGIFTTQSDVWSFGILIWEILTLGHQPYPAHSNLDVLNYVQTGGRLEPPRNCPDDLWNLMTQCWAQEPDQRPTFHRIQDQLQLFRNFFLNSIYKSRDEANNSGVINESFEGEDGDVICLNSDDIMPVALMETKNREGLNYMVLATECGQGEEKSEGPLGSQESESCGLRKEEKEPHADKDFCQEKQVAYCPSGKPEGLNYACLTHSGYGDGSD
Chain of Proto-oncogene tyrosine-protein kinase Src (Homo sapiens) (P12931 2-536 limits assumed): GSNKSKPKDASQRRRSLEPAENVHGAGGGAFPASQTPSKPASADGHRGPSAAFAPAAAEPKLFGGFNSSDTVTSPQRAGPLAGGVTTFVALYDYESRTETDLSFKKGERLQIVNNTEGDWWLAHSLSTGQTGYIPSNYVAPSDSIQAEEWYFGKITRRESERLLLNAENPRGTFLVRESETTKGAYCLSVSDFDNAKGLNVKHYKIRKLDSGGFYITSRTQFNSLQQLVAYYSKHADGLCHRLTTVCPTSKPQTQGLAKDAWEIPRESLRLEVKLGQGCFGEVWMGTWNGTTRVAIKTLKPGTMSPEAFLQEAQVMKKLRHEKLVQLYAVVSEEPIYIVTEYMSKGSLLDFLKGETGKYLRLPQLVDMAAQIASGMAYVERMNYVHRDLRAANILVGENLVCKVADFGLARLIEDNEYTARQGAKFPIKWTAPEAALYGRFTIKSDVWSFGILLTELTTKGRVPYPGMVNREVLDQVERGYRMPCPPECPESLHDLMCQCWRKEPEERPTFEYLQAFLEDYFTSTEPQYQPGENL
Chain of RAC-alpha serine/threonine-protein kinase (Homo sapiens) (P31749 whole entry): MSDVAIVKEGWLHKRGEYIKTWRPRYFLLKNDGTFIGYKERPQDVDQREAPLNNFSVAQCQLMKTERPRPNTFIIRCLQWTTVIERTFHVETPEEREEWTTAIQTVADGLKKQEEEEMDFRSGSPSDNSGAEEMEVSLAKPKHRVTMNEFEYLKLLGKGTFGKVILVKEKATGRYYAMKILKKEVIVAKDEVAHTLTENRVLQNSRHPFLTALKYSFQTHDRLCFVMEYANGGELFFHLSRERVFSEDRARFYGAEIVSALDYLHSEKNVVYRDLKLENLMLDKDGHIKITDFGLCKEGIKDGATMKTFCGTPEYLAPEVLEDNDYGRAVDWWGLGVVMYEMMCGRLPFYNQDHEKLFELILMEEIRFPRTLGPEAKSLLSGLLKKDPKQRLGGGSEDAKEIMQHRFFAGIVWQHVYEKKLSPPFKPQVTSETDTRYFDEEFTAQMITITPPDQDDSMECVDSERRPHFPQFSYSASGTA
Chain of Ribosomal protein S6 kinase beta-1 (Homo sapiens) (P23443 whole entry, looked up): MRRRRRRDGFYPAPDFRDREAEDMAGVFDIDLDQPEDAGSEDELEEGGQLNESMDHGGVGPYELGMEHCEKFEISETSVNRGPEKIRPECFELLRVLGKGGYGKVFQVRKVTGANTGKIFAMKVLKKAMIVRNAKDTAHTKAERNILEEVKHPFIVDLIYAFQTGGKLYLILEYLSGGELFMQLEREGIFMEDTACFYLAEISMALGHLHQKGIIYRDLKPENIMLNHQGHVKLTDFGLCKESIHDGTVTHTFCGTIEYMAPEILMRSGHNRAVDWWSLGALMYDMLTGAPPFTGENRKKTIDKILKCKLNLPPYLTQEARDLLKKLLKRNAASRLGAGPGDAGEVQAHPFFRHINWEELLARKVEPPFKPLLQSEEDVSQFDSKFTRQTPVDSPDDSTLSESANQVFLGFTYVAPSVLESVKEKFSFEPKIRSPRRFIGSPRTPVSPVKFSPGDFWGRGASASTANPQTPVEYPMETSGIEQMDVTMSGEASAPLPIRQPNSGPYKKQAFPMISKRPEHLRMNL
Chain of RAF proto-oncogene serine/threonine-protein kinase (Homo sapiens) (P04049 whole entry): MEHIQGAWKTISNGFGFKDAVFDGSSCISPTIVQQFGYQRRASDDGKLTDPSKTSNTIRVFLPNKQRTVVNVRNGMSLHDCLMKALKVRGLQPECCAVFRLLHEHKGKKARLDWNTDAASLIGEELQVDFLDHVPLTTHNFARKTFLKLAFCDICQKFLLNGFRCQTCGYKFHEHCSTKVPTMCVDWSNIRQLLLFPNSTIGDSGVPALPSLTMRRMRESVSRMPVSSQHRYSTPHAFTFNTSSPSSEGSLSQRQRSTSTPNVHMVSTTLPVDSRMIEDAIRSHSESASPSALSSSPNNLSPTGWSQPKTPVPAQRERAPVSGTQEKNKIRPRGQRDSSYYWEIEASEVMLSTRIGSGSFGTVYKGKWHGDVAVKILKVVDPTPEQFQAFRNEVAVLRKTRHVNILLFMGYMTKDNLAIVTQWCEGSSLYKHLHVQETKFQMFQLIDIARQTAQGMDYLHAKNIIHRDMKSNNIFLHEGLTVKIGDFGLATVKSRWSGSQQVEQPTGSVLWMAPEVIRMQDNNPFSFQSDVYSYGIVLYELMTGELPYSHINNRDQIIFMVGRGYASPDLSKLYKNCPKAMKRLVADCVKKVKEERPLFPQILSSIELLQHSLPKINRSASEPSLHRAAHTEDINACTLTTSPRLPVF

Compound: C[C@H](O)CNc1nccc(-n2ccnc2-c2ccc(NC(=O)c3cc(N4CCOCC4)cc(C(F)(F)F)c3)cc2)n1
GI50 [1]: 2.25 µM
GI50 [2]: 35.6 µM

Compound: C[C@H](O)CNc1nccc(-n2ccnc2-c2ccc(NC(=O)c3cc(-c4ccc(Cl)cc4)on3)cc2)n1
GI50 [1]: > 100 µM
GI50 [2]: > 100 µM

Compound: C[C@H](O)CNc1nccc(-n2ccnc2-c2ccc(NC(=O)Nc3cccc(Cl)c3)cc2)n1
GI50 [1]: 4.99 µM
GI50 [2]: 3.19 µM

Compound: C[C@H](O)CNc1nccc(-n2ccnc2-c2cccc(NC(=O)c3ccc(N4CCOCC4)c(C(F)(F)F)c3)c2)n1
RatioGI50 [3]: 5
GI50 [1]: 7.37 µM
GI50 [2]: 28.3 µM

inhibition [4]: 1.7%
inhibition [5]: < 0%
inhibition [6]: 17%
inhibition [7]: 5.9%
inhibition [8]: 0.21%
inhibition [9]: 7.6%
inhibition [10]: 13%
inhibition [11]: 89%
inhibition [12]: < 0%
inhibition [13]: 14%
inhibition [14]: 0%
inhibition [15]: 0.19%
inhibition [16]: 99%
inhibition [17]: 5.1%
inhibition [18]: 10%
inhibition [19]: < 0%
inhibition [20]: < 0%
inhibition [21]: 1.5%
inhibition [22]: < 0%
inhibition [23]: 21%
inhibition [24]: 2.4%
inhibition [25]: 82%
inhibition [26]: 5%
inhibition [27]: < 0%
inhibition [28]: 0.8%
inhibition [29]: 9.4%
inhibition [30]: 1.1%
inhibition [31]: 21%
inhibition [32]: 3.6%
inhibition [33]: 6.8%
Compound: C[C@H](O)CNc1nccc(-n2ccnc2-c2cccc(NC(=O)c3ccc(Cl)c(C(F)(F)F)c3)c2)n1
RatioGI50 [3]: 5
GI50 [1]: 0.62 µM
GI50 [2]: 4.49 µM

Compound: C[C@H](O)CNc1nccc(-n2ccnc2-c2cccc(NC(=O)c3cc(-c4ccc(Cl)cc4)on3)c2)n1
RatioGI50 [3]: 5
GI50 [1]: > 100 µM
GI50 [2]: 164 µM
inhibition of growth at 164 µM [34]: < 66%

Compound: C[C@H](O)CNc1nccc(-n2ccnc2-c2cccc(NC(=O)c3cc(N4CCN(C)CC4)cc(C(F)(F)F)c3)c2)n1
RatioGI50 [3]: 5
GI50 [1]: 9.13 µM
GI50 [2]: 10.4 µM

GI50 (A375P): inactive
Compound: C[C@H](O)CNc1nccc(-n2ccnc2-c2cccc(NC(=O)c3cccc(C(F)(F)F)c3)c2)n1
RatioGI50 [3]: 5
GI50 (WM3629): inactive

Compound: C[C@H](O)CNc1nccc(-n2ccnc2-c2cccc(NC(=O)Nc3ccc(Cl)c(C(F)(F)F)c3)c2)n1
RatioGI50 [3]: 5
GI50 [1]: > 100 µM
GI50 [2]: 58.2 µM

Compound: C[C@H](O)CNc1nccc(-n2ccnc2-c2cccc(NC(=O)Nc3ccc(N4CCOCC4)c(C(F)(F)F)c3)c2)n1
RatioGI50 [3]: 5
GI50 [1]: 3.28 µM
GI50 [2]: 34.6 µM

Compound: C[C@H](O)CNc1nccc(-n2ccnc2-c2ccc(NC(=O)c3ncc(-c4ccncc4)s3)cc2)n1
GI50 [1]: > 100 µM
GI50 [2]: 139 µM

Compound: C[C@H](O)CNc1nccc(-n2ccnc2-c2ccc(NC(=O)c3ccc(N4CCOCC4)c(C(F)(F)F)c3)cc2)n1
GI50 [1]: > 100 µM
GI50 [2]: > 100 µM

Compound: C[C@H](O)CNc1nccc(-n2ccnc2-c2cccc(NC(=O)c3ncc(-c4ccncc4)s3)c2)n1
RatioGI50 [3]: 5
GI50 [1]: 13.8 µM
GI50 [2]: > 100 µM

Compound: COc1ccc(-c2cc(C(=O)Nc3ccc(-c4nccn4-c4ccnc(NC[C@H](C)O)n4)cc3)co2)cc1
inhibition of growth at 8.05 µM [35]: < 66%
GI50 [1]: > 100 µM
GI50 [2]: 8.05 µM
